For orientation: IC50 means the concentration that inhibits the measured activity by half.

IC50 data for 25 compounds are collected here from ChEMBL document CHEMBL4038267, “Antiproliferative Activity of Natural Taiwaniaquinoids and Related Compounds” (J Nat Prod, 2017).

Common to all, as to assay type: functional, cell-based
Experiment [1] concerns T84. Kind of experiment: Antiproliferative activity against human T84 cells after 3 days by sulforhodamine B assay. The note with it: T84, 72 h. In a few lines:
(§1)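 Cells from a university core cell-culture facility, grown in DMEM with 10% heat-inactivated FBS, penicillin-streptomycin and 2 mM L-glutamine at 37 °C, 5% CO2, 90% humidity. Seeded at 1 × 10^4 cells/cm2 in quadruplicate, treated after 24 h with increasing concentrations. Fixed in cold 10% TCA, stained with 0.4% sulforhodamine in 1% HOAc, solubilized in 10 mM Tris pH 10.5, OD 492 nm. IC50 by linear interpolation of semilog curves; mean ± SEM, four determinations.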
For orientation: Sulforhodamine B stains cellular protein and so reports cell mass.

The subject of experiment [2] is A549. The experiment is described as follows: Antiproliferative activity against human A549 cells after 3 days by sulforhodamine B assay. The following applies: A549, 72 h. The method in brief: as §1
Experiment [3] concerns MCF7. Kind of experiment: Antiproliferative activity against human MCF7 cells after 3 days by sulforhodamine B assay. The following applies: MCF7, 72 h. The method in brief:
as §1

Take `CC(=O)OC[C@H]1C2=C(C(=O)C(Br)=C(C(C)C)C2=O)[C@@]2(C)CCC[C@@](C)(COC(C)=O)[C@H]12`: the half-maximal inhibitory concentration (IC50) in experiment [1] was 1.6 µM; in experiment [2] it was 1.1 µM; in experiment [3] it was 1.8 µM.

As for `CC(C)C1=C(O)C(=O)C2=C(C1=O)[C@H](CO)[C@H]1C(C)(C)CCC[C@]21C`, the concentration for half-maximal inhibition (IC50) in experiment [1] was 35.3 µM; in experiment [2], 43.6 µM; in experiment [3] it was 39.9 µM.

As to `CC(=O)OC[C@H]1C2=C(C(=O)C=C(C(C)C)C2=O)[C@@]2(C)CCCC(C)(C)[C@H]12`, the 50% inhibitory concentration (IC50) stood at 28.8 µM in experiment [1], 21.1 µM in experiment [2] and 13.6 µM in experiment [3].

`COC(=O)[C@]1(C)CCC[C@]2(C)C3=C(C(=O)C(C(C)C)=C(OC)C3=O)[C@H](CO)[C@@H]12`: the results for the IC50 in experiment [1], in experiment [2] and in experiment [3] were 31.4 µM, 22.9 µM and 10 µM, respectively.

`C=C1C2=C(C(=O)C(OC)=C(C(C)C)C2=O)[C@@]2(C)CCCC(C)(C)C12O` (some centres undefined): the 50% inhibitory concentration (IC50) in experiment [1] was determined as 24.9 µM; in experiment [2], 23.8 µM; in experiment [3] it was 12.6 µM.

Take `CC(C)C1=C(Br)C(=O)C2=C(C[C@H]3C(C)(C)CCC[C@]23C)C1=O`: the IC50 in experiment [1] came out at 3.2 µM; in experiment [2], 11.8 µM; in experiment [3], 2.2 µM.

For `C=C1C2=C(C(=O)C(OC)=C(C(C)C)C2=O)[C@@]2(C)CCC[C@@](C)(C(=O)OC)[C@H]12`, the results for the IC50 in experiment [1], in experiment [2] and in experiment [3] were 15.7 µM, 19.7 µM and 17 µM, respectively.

With `CC(C)C1=C(O)C(=O)[C@]23O[C@@]2(C1=O)[C@H](CO)[C@H]1C(C)(C)CCC[C@@]13C`, the half-inhibitory concentration (IC50) in experiment [1] amounted to 17.1 µM; in experiment [2], 19.2 µM; in experiment [3], 17.1 µM.

For the compound `CC(C)C1=C(Br)C(=O)C2=C(C=C3C(C)(C)CCC[C@@]32C)C1=O`, the figures for the 50% inhibitory concentration (IC50) in experiment [1], in experiment [2] and in experiment [3] were 6.2 µM, 22.1 µM and 3.2 µM, respectively.

For the compound `COC(=O)[C@]1(C)CCC[C@]2(C)C3=C(C(=O)C(C(C)C)=C(O)C3=O)[C@H](CO)[C@@H]12`, the values for the half-inhibitory concentration (IC50) in experiment [1], in experiment [2] and in experiment [3] were 23.2 µM, 8.6 µM and 32.1 µM, respectively.

Turning to `CC(=O)OC[C@H]1c2c(O)c(C(C)C)cc(O)c2[C@@]2(C)CCCC(C)(C)[C@H]12`, the results for the half-inhibitory concentration (IC50) in experiment [1], in experiment [2] and in experiment [3] were 25 µM, 19.4 µM and 36.1 µM, respectively.

For `CC(C)C1=CC(=O)C2=C(C=C3C(C)(C)CCC[C@@]32C)C1=O`, the IC50 in experiment [1] was 8.6 µM; in experiment [2], 15 µM; in experiment [3], 7.1 µM.

On to `CC(C)C1=CC(=O)C2=C(C1=O)[C@H](CO)[C@H]1C(C)(C)CCC[C@]21C`, for which the concentration for half-maximal inhibition (IC50) in experiment [1] turned out to be 18 µM; in experiment [2], 12.5 µM; in experiment [3], 15.7 µM.

Take `COC(=O)[C@]1(C)CCC[C@]2(C)C3=C(C(=O)C(C(C)C)=C(OC)C3=O)[C@H](C=O)[C@@H]12`: the half-maximal inhibitory concentration (IC50) in experiment [1] stood at 12.8 µM; in experiment [2], 12.1 µM; in experiment [3], 11.4 µM.

Consider `CC(=O)OC[C@H]1C2=C(C(=O)C(Br)=C(C(C)C)C2=O)[C@@]2(C)CCCC(C)(C)[C@H]12`, for which the half-inhibitory concentration (IC50) in experiment [1] came to 29.5 µM; in experiment [2], 29.7 µM; in experiment [3] it was 4 µM.

With `C=C1C2=C(C(=O)C(OC)=C(C(C)C)C2=O)[C@@]2(C)CCCC(C)(C)[C@H]12`, the IC50 in experiment [1] came out at 32.3 µM; in experiment [2], 30.9 µM; in experiment [3], 12.4 µM.

On to `COC(=O)[C@]1(C)CCC[C@]2(C)C3=C(C(=O)C(C(C)C)=C(Br)C3=O)[C@H](COC(C)=O)[C@@H]12`, for which the 50% inhibitory concentration (IC50) came out at 2.9 µM in experiment [1], 2.4 µM in experiment [2] and 2.4 µM in experiment [3].

With `C=C1[C@H]2C(C)(C)CCC[C@]2(C)C2(O)C(=O)C(OC)=C(C(C)C)C(=O)C12O` (some centres undefined), the IC50 in experiment [1] is 36.3 µM; in experiment [2] it was 27.2 µM; in experiment [3] it was 36.4 µM.

As to `C=C1C2=C(C(=O)C(Br)=C(C(C)C)C2=O)[C@@]2(C)CCCC(C)(C)[C@H]12`, the IC50 was found to be 9.6 µM in experiment [1] and 1.3 µM in experiment [3].

For the compound `CC(C)C1=CC(=O)C2=C(C[C@H]3C(C)(C)CCC[C@]23C)C1=O`, the IC50 was 6 µM in experiment [1], 30.3 µM in experiment [2] and 16.1 µM in experiment [3].

As for `C=C1C2=C(C(=O)C(Br)=C(C(C)C)C2=O)[C@@]2(C)CCCC(C)(C)C12O` (some centres undefined), the half-maximal inhibitory concentration (IC50) is 5.2 µM in experiment [1], 1.5 µM in experiment [2] and 1 µM in experiment [3].

As for `CC(C)C1=C(Br)C(=O)C2=C(C1=O)[C@H](CO)[C@H]1C(C)(C)CCC[C@]21C`, the half-inhibitory concentration (IC50) in experiment [1] was determined as 6.7 µM; in experiment [2], 12.2 µM; in experiment [3] it was 2.1 µM.

Turning to `COC1=C(C(C)C)C(=O)C2=C(C1=O)[C@@]1(C)CCCC(C)(C)[C@@H]1C2` [TAIWANIAQUINONE G], the IC50 in experiment [1] stood at 14.1 µM; in experiment [2] it was 30.5 µM; in experiment [3], 16.8 µM.

For `COC1=C(C(C)C)C(=O)C2=C(C1=O)[C@@]1(C)CCCC(C)(C)[C@@H]1[C@H]2C=O` [TAIWANIAQUINONE], the half-inhibitory concentration (IC50) in experiment [1] came out at 11.9 µM; in experiment [2], 10.1 µM; in experiment [3], 15.4 µM.

On to `CC(C)C1=C(O)C(=O)C2=C(C1=O)[C@H](C=O)[C@H]1C(C)(C)CCC[C@]21C` [TAIWANIQUINONE A], for which the 50% inhibitory concentration (IC50) was determined as 30.9 µM in experiment [1], 25.1 µM in experiment [2] and 28.6 µM in experiment [3].
